Entries after “also recorded” stand apart in the source; their conditions may differ.
Legend:
AT2 receptor [1] = assay: Neurite outgrowth assay in NG108-15 cells; type: cell-based; conditions: for Function (10 nM): three days, alone, with 10 μM PD 123319 or 100 nM Ang II
Outline: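 NG108-15 cells (passages 18–25; DMEM, 10% FBS, HAT, gentamycin; 37 °C, 7% CO2) plated at 3.6 × 10^4 cells/35 mm dish. They were treated once daily for three days from 24 h post-plating with 10 nM test compound (some also 100 nM). Test compound was added alone or 30 min before 100 nM Ang II; 10 μM PD 123319 was given 30 min before agonist. On day 4, phase-contrast micrographs were scored as % of ≥400 cells bearing a neurite longer than the cell body. Duplicates, three independent experiments, mean ± SEM, two-way ANOVA.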

AT2 receptor [2] = conditions: cited from earlier work; for Induction of neurite outgrowth: NG108-15 cells
p42/p44mapk pathway = conditions: cited from earlier work
AT2 receptor [3] = conditions: AT2R antagonist; cited from earlier work
AT2 receptor [4] = target: T1, AT2 receptor (Sus scrofa, UniProt A0A4X1W622); assay: AT2 receptor binding, displacement of [125I]Ang II from pig uterus; conditions: versus compound 3
T1 sequence (A0A4X1W622 1-362): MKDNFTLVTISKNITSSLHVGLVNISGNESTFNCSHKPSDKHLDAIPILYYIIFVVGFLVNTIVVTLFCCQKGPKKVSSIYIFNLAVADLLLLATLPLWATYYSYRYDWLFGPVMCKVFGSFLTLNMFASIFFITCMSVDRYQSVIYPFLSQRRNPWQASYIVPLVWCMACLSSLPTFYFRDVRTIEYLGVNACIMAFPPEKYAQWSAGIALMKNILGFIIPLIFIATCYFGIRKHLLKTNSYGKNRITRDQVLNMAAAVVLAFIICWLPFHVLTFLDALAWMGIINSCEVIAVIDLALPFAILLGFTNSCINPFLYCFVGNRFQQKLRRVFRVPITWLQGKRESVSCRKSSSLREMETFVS

CCCCOC(=O)NS(=O)(=O)c1cc2c(cc1-c1ccc(Cn3ccnc3)cc1)CCC2C(C)C (centres unmarked) [Compound 9a, N-(Butoxycarbonyl)-5-[4-(imidazol-1-yl)-methylphenyl]-1-isopropylindan-6-sulfonamide]
Function (10 nM) (AT2 receptor [1]; 10 nM, NG108-15 cells): agonistic properties; also recorded: Agonist

CCCCOC(=O)NS(=O)(=O)c1ccc2c(c1-c1cccc(Cn3ccnc3)c1)CCC2C(C)C (centres unmarked) [Compound 8a, N-(Butoxycarbonyl)-4-[3-(imidazol-1-yl)-methylphenyl]-1-isopropylindan-5-sulfonamide]
Function (10 nM) (AT2 receptor [1]; 10 nM, NG108-15 cells): Antagonist

CCCCOC(=O)NS(=O)(=O)c1cc2c(cc1-c1cccc(Cn3ccnc3)c1)CCC2C(C)C (centres unmarked) [Compound 10a, N-(Butoxycarbonyl)-5-[3-(imidazol-1-yl)-methylphenyl]-1-isopropylindan-6-sulfonamide]
Function (10 nM) (AT2 receptor [1]; 10 nM, NG108-15 cells): Antagonist

Ang II: hypertensive octapeptide angiotensin II
Induction of neurite outgrowth (AT2 receptor [2]): induces neurite outgrowth

CCCCOC(=O)NS(=O)(=O)c1cc2c(cc1-c1cccc(Cn3ccnc3)c1)CCC2C(C)C (centres unmarked) [Compound 10b, N-(Butoxycarbonyl)-5-[3-(imidazol-1-yl)-methylphenyl]-1-isopropylindan-6-sulfonamide]
Function (10 nM) (AT2 receptor [1]; 10 nM, NG108-15 cells): agonistic effect; also recorded: Agonist

Nα-nicotinoyl-Tyr-(Nα-Cbz-Arg)-Lys-His-Pro-Ile [CGP-42112]
Induction of neurite outgrowth (AT2 receptor [2]): induces neurite outgrowth

CCCCOC(=O)NS(=O)(=O)c1ccc2c(c1-c1cccc(Cn3ccnc3)c1)CCC2C(C)C (centres unmarked) [Compound 8b, N-(Butoxycarbonyl)-4-[3-(imidazol-1-yl)-methylphenyl]-1-isopropylindan-5-sulfonamide]
Function (10 nM) (AT2 receptor [1]; 10 nM, NG108-15 cells): Antagonist

CCCCOC(=O)NS(=O)(=O)c1cc2c(cc1-c1ccc(Cn3ccnc3)cc1)CCC2C(C)C (centres unmarked) [Compound 9b, N-(Butoxycarbonyl)-5-[4-(imidazol-1-yl)-methylphenyl]-1-isopropylindan-6-sulfonamide]
Function (10 nM) (AT2 receptor [1]; 10 nM, NG108-15 cells): agonistic properties; also recorded: Agonist

CC(C)(C)c1cc(C=C(C#N)C(N)=S)cc(C(C)(C)C)c1O [AG879, α-cyano-(3,5-di-t-butyl-4-hydroxy)thiocinnamide]
Effect on neurite outgrowth (inhibition) (AT2 receptor [2]): total
Inhibition of the p42/p44mapk pathway (p42/p44mapk pathway): only partially inhibits

CCCCOC(=O)NS(=O)(=O)c1ccc2c(c1-c1ccc(Cn3ccnc3)cc1)CCC2C(C)C (centres unmarked) [Compound 7b, N-(Butoxycarbonyl)-4-[4-(imidazol-1-yl)-methylphenyl]-1-isopropylindan-5-sulfonamide]
Function (10 nM) (AT2 receptor [1]; 10 nM, NG108-15 cells): antagonism; also recorded: Antagonist

Cc1cc(Cn2cnc3c2C[C@@H](C(=O)O)N(C(=O)C(c2ccccc2)c2ccccc2)C3)ccc1N(C)C [PD 123319, reference compound]
IC50 (AT2 receptor [3]): 0.034 µM
Effect of co-incubation on induced neurite outgrowth (AT2 receptor [1]; 10 μM PD 123319 co-incubated with agonists): reduced the induced neurite outgrowth
Morphology on treatment alone (AT2 receptor [1]; PD 123319 alone, data not shown): did not alter the morphology compared to untreated cells

CCCCOC(=O)NS(=O)(=O)c1ccc2c(c1-c1ccc(Cn3ccnc3)cc1)CCC2C(C)C (centres unmarked) [Compound 7a, N-(Butoxycarbonyl)-4-[4-(imidazol-1-yl)-methylphenyl]-1-isopropylindan-5-sulfonamide]
Degree of neurite outgrowth induced (AT2 receptor [1]; 10 nM, NG108-15 cells): highest degree of neurite outgrowth among this set of compounds
Function (10 nM) (AT2 receptor [1]; 10 nM, NG108-15 cells): strong agonistic effect; also recorded: Agonist
Loss in affinity compared to non rigidified analogue 3 (AT2 receptor [4]): ~200 times
